Screening results as filed in PubChem.
This is a sample that favours compounds with a hit; in the whole collection about 1.8% have one here.
NPY-Y2 antag: NPY-Y2 (human) receptor antagonism; AID 793; inhibition, % at 2.7 µM; NPY-Y2 expressing cells, antagonist mode; actives 0.99% (n = 140,000); P49146; in the data active means inhibition above about 17%;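 further: 0% = vehicle with agonist challenge and 100% = reference antagonist with challenge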
Target sequence (P49146 whole entry, looked up): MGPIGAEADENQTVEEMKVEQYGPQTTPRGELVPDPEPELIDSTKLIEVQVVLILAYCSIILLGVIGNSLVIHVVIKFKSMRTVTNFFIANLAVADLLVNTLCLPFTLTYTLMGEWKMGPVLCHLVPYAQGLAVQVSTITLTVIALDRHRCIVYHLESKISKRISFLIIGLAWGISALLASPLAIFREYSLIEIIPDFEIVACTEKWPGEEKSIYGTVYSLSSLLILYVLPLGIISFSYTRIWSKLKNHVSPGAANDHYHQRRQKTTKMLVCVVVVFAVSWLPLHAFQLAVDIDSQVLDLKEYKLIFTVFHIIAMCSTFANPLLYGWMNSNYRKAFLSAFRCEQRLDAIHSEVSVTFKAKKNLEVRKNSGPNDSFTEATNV
NPY-Y1 PAM-ag: human NPY-Y1 potentiation or agonism, primary screen | P25929 | NPY-Y1 expressing cells, potentiator/agonist activation | activation, % at 3.6 µM | actives 0.37% (n = 220,000) | AID 1304; in the data active means activation above about 33%, passing the limit was not always enough;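 further: cells stimulated with NPY at EC10 then isoproterenol at EC100; 0% = low agonist plus stimulus and 100% = saturating agonist plus stimulus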
NPY-Y1 antag: antagonists of human neuropeptide Y receptor Y1 | AID 1040 | HEK293-CNG Y1 cells, membrane potential fluorescence; NPY at EC95, then isoproterenol | actives 1% (n = 200,000) | inhibition, % at 3.6 µM;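 active means inhibition above the campaign mean inhibition of all tested compounds plus 3 SD, cut at about 20% in these data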;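 further: 0% = DMSO wells given NPY plus isoproterenol and 100% = isoproterenol alone without NPY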
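Benchmarks – high control isoproterenol alone, low control NPY with isoproterenol · Material – HEK293 Y1/CNG channel cell line · Times – dye 3 h, compound 60 min room temperature, stimulation 45 min · Probe or stimulus – NPY (25 nM), isoproterenol (1 µM), Ro 20-1724 (25 µM) · Evaluation – % inhibition of NPY effect · Signal – fluorescence, membrane potential probe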
NPY2 pot ag: potentiators or agonists of human neuropeptide Y receptor Y2; P49146; cells expressing NPY-Y2, potentiator/agonist read-out; activation, % at 3.6 µM; actives 0.45% (n = 220,000); AID 1359; in the data active means activation above about 27%;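 further: cells stimulated with NPY near EC25 plus isoproterenol at EC100; 0% = vehicle plus submaximal agonist and 100% = vehicle plus saturating agonist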
An asterisk follows results filed as active; / = no result given.

SMILES	NPY-Y2 antag	NPY-Y1 PAM-ag	NPY-Y1 antag	NPY2 pot ag
C=CCN=c1scc(-c2ccccc2)n1/N=C/c1ccccn1	7.3	17.6	3.1	10.9
CC(=O)N1CN(C2CCCC2)Cc2c1sc1c2CCCC1	17.9*	-18.3	23.5*	-4.2
CC(C)COP(=O)(OCC(C)C)C(Nc1ccccc1)c1ccc(F)cc1 (stereo unspecified)	22.6*	-12.4	31.3*	1.4
O=C(Cc1cccs1)N(Cc1cccs1)C1(C(=O)NC2CCCCC2)CCCCC1	37.3*	-25.1	51.8*	-8.0
Cc1cc(Nc2ncc(Cl)cc2Cl)n(-c2ccccc2C)n1	20.1*	-12.2	28.9*	-0.9
CCc1ccccc1NC(=O)C1c2ccccc2Oc2ccccc21	7.3	-7.3	-2.8	9.2
CCOC(=O)c1c(C)c2c(n1C)CCC/C2=N\O	32.1*	-45.2	39.3*	-15.8
COc1ccc(-n2c(-c3cc(-c4ccccc4)sc3N)n[nH]c2=S)cc1	/	22.6	/	23.8
O=C(Nc1cccc(C(F)(F)F)c1)C(SCCO)c1ccccc1 (stereo unspecified)	1.4	7.7	1.8	3.7
Clc1ccc(-c2nc3ccccn3c2CN2CCCCC2)cc1	/	-9.5	7.5	-9.4
Cc1cccc(NC(=O)c2cc(-c3ccc(C)s3)nc3ccccc23)n1	22.5*	-116.9	27.7*	-87.1
CC1CCN(c2nc(-c3ccncc3)nc3ccccc23)CC1	29.5*	-57.6	31.0*	-41.2
COC(=O)C1(CCSC)NC(c2ccc(O)c(OC)c2)C2C(=O)N(c3ccc(C)cc3)C(=O)C21 (stereo unspecified)	/	-2.6	-5.6	5.4
O=C(CCc1nc2ccccc2[nH]1)NC1CCCCC1	9.7	2.8	4.0	-2.4
O=C(NC(c1ccccc1)c1c(O)ccc2ccccc12)c1ccccc1Cl (stereo unspecified)	3.0	-29.5	8.6	-0.6
CC(Oc1ccc(-c2nccc(-c3ccccn3)n2)cc1)C(=O)NN (stereo unspecified)	4.2	-5.8	2.0	-0.7
COc1ccc(N=c2oc3cc(O)ccc3cc2C(=O)NCC2CCCO2)c(OC)c1 (stereo unspecified)	31.0*	-20.1	30.4*	-9.9
COc1ccc(CN2CCC(CO)(Cc3ccccc3)CC2)cc1Cn1cccn1	/	-16.6	21.4*	-24.8
CC1=NN(c2ccc(Cl)cc2)C(=O)/C1=C\c1cccn1-c1ccc(S(N)(=O)=O)cc1	-6.0	60.4*	-16.6	48.9*
CCOc1ccccc1NC(=O)Cc1ccccc1OC	1.7	-14.9	4.3	2.1
CCOn1c(=O)c(-c2cccs2)[n+]([O-])c2ccccc21	7.6	-4.7	10.4	-3.2
COc1cc2c(cc1NC(=O)CSc1nnc(Cc3cccs3)n1Cc1ccco1)oc1ccccc12	-0.1	-22.6	-4.3	6.1
O=C(COC(=O)C1CC(=O)N(Cc2ccco2)C1)c1ccc(OC(=O)c2ccccc2)cc1 (stereo unspecified)	2.4	12.7	0.4	0.2
CC1CCCC(C)N1NC(=O)c1cccc(S(=O)(=O)N2CCc3ccccc32)c1 (stereo unspecified)	/	-17.3	9.2	0.2
Cc1ccc(C(=O)N2CCN(c3ccc(NC(=S)NC(=O)c4cccs4)cc3)CC2)cc1	/	8.0	-1.6	9.8
SMILES	NPY-Y2 antag	NPY-Y1 PAM-ag	NPY-Y1 antag	NPY2 pot ag
CC(=O)SC(C)CC(=O)NCc1ccccc1 (stereo unspecified)	-5.8	118.7*	-8.8	54.1*
CC(=O)SC(C)CC(=O)Nc1ccccc1 (stereo unspecified)	-6.6	41.9*	-18.6	33.7*
CCOC(=O)N1CCN(CC(O)COc2ccccc2C(C)(C)C)CC1 (stereo unspecified)	1.8	71.5*	-11.9	72.0*
CC(=O)OCCNc1cc(N2CCN(C)CC2)c2noc3c2c1C(=O)c1ccccc1-3	-4.6	48.8*	-6.1	33.1*
Cc1cccc2cc(C#N)c(SCC(=O)Nc3ccccc3N3CCOCC3)nc12	0.2	-8.7	-1.0	10.6
Cc1cc(N(CCO)CCO)ccc1N=Nc1cc(F)ccc1F	/	62.3*	-16.9	69.0*
CC1CCCC(NC(=O)C2c3ccccc3C(=O)N2Cc2cccs2)C1C (stereo unspecified)	24.6*	-17.6	34.6*	-22.7
CCN1c2ccccc2-c2nc3ccccc3n2C1c1cccs1 (stereo unspecified)	25.2*	-10.4	36.7*	-9.2
Fc1ccc(C(c2nnnn2CCc2ccccc2)N2CCCc3ccccc32)cc1 (stereo unspecified)	37.5*	-6.2	27.4*	4.6
COc1ccc(CCN(C)c2ccc(S(=O)(=O)N3CCCC3)cn2)cc1OC	/	6.1	-1.6	2.4
Cc1cc(Cl)ccc1NC(=O)CSc1nnc(Cc2cccs2)n1Cc1ccco1	21.1*	-17.4	23.3*	-15.6
CCCN(CCC)CCOc1cc(C)ccc1C(C)C	27.1*	-15.9	28.2*	-5.5
CS(=O)(=O)N(CC(=O)Nc1ccc(S(=O)(=O)N2CCOCC2)cc1)c1cccc(F)c1	/	1.5	-3.2	-10.5
CS(=O)(=O)N(CCc1ccccc1)CC(=O)N1CCN(Cc2ccc3c(c2)OCO3)CC1	2.2	-13.6	-3.1	9.9
CC(C)CCNC(=O)Cn1c(NCCC(C)C)nc2c1c(=O)n(C)c(=O)n2C	1.1	-12.5	60.3*	4.3
O=[N+]([O-])c1ccc(N/N=C/c2c[nH]c3ccccc23)cc1	-8.3	54.6*	-20.2	48.4*
Cc1cccc(C)c1Nc1c(-c2ccc(N3CCOCC3)cc2)nc2cnccn12	/	84.5*	/	70.5*
CN(C)CCOc1nc(-c2ccccc2)nc2c1oc1ccccc12	6.0	59.5*	-0.7	69.0*
C/C(=N\NC(=O)c1nn(C)cc1Br)c1cccc(NC(=O)C(C)(C)C)c1	1.4	102.9*	-8.1	41.2*
O=c1ccc(=O)n(-c2ccccc2)[nH]1	/	17.1	/	-1.7
CC(C)(C)C1CCc2c(sc3nc(SCC(=O)O)nc(N)c23)C1 (stereo unspecified)	/	105.5*	/	101.1*
Cc1cc(C)c(NC(=O)C2CC(=O)N(Cc3ccccc3)C2)c(C)c1 (stereo unspecified)	/	15.8	1.5	9.2
CN(CCOC(=O)c1ccccc1)Cc1ccccc1	3.3	13.1	7.6	-5.0
CCc1nc2sc(C#N)c(N)c2c2c1CCCC2	57.5*	-76.1	49.0*	-19.8
Cc1cccc2c(=O)c(C(=O)N3CCCCCC3)c[nH]c12	21.6*	-77.2	20.8*	-38.9
Cc1ccc(C(C)C)c(OCC(O)CN2CCOCC2)c1 (stereo unspecified)	1.0	89.0*	-13.4	76.0*
Cc1cc(O)c(C(C)C)cc1NC(=O)c1ccc(Cl)cc1	2.0	11.1	-3.5	14.2
COc1cc(/C=N/NC(=O)c2cccs2)ccc1OCc1ccccc1	3.6	-47.1	-0.7	-27.2
Cc1ccc(C(C)C)c(OCC(=O)N2CCOCC2)c1	11.2	1.0	5.2	-1.6
